Laboratory results from ChEMBL document CHEMBL4706541, “Design and synthesis of 1H-indazole-3-carboxamide derivatives as potent and selective PAK1 inhibitors with anti-tumour migration and invasion activities” (Eur J Med Chem, 2020).
pIC50: −log10 of the molar value.

Assays:
[1] = target: T1, Serine/threonine-protein kinase PAK 1 (Homo sapiens, UniProt Q13153); test: Inhibition of full length recombinant human N-terminal GST/His6-tagged PAK1 expressed in sf9 insect cells using tetra LRRWSLG as substrate preincubated for 20 min followed by [gamma33P]ATP addition and measured after 120 mins by Hotspot assay
T1 sequence (Q13153 whole entry): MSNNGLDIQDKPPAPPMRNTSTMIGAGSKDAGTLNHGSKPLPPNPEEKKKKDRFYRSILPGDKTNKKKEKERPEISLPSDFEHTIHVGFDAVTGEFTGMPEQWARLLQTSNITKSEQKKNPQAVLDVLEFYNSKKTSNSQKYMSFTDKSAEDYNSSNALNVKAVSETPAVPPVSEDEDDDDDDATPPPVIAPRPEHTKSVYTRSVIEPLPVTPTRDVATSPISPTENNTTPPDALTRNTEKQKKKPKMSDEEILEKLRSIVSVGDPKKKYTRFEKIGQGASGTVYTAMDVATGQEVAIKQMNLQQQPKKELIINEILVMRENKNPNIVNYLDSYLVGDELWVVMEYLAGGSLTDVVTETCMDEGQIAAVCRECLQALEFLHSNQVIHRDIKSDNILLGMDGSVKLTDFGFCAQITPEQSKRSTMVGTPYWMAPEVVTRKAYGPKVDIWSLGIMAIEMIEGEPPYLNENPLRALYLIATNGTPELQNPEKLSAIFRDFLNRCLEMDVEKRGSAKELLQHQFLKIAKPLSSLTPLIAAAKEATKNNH

HCT-116 = test: Antiproliferative activity against human HCT-116 cells assessed as growth inhibition at 1 uM after 72 hrs by Cell Titer-Glo assay relative to control; format: functional; conditions: read-out: GI
Method in brief: (§1)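 Cells kept at 37 °C in 5% CO2 and plated at 4000 per well. Treated with compound for 72 h. Viability read by CellTiter-Glo luminescence. Each compound run in duplicate, data as means ± SD.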

MDA-MB-231 = test: Antiproliferative activity against human MDA-MB-231 cells assessed as growth inhibition at 1 uM after 72 hrs by Cell Titer-Glo assay relative to control; format: functional; conditions: read-out: GI; method in brief: as §1
[2] = target: Voltage-gated inwardly rectifying potassium channel KCNH2 (Homo sapiens, UniProt Q12809); test: Inhibition of human ERG
Chain of Voltage-gated inwardly rectifying potassium channel KCNH2 (Q12809 whole entry): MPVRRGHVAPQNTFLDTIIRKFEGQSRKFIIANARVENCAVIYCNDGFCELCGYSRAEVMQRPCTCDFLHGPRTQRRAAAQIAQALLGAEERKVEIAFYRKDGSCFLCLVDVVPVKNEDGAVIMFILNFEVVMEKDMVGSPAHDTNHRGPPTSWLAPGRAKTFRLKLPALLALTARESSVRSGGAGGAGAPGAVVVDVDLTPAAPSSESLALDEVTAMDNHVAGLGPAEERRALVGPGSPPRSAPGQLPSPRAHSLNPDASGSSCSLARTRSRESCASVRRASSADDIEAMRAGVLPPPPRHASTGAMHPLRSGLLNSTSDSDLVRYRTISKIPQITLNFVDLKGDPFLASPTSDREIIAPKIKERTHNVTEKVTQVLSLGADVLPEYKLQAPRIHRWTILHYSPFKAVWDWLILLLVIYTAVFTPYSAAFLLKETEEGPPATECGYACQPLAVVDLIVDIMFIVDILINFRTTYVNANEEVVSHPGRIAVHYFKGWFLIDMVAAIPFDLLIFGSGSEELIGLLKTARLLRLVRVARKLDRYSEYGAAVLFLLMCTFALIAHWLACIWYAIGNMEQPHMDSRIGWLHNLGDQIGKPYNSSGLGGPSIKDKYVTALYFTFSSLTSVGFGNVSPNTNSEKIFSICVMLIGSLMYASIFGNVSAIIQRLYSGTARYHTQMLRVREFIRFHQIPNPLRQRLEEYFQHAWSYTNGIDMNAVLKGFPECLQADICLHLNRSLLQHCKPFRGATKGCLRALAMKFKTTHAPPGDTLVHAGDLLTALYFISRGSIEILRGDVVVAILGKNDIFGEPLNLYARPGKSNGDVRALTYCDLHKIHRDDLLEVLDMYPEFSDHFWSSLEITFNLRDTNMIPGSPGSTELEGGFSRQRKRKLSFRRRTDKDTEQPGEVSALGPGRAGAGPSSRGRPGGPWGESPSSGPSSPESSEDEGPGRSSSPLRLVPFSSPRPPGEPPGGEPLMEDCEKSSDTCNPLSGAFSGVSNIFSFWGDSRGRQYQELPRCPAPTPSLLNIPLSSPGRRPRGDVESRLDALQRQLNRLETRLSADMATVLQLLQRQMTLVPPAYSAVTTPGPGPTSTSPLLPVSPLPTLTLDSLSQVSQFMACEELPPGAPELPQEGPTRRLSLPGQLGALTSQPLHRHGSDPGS

[3] = target: Serine/threonine-protein kinase PAK 4 (Homo sapiens, UniProt O96013); test: Inhibition of full length recombinant human N-terminal GST/His6-tagged PAK4 expressed in baculovirus infected sf9 insect cells using tetra LRRWSLG as substrate preincubated for 20 min followed by [gamma33P]ATP addition and measured after 120 mins by Hotspot assay
Chain of Serine/threonine-protein kinase PAK 4 (O96013 whole entry): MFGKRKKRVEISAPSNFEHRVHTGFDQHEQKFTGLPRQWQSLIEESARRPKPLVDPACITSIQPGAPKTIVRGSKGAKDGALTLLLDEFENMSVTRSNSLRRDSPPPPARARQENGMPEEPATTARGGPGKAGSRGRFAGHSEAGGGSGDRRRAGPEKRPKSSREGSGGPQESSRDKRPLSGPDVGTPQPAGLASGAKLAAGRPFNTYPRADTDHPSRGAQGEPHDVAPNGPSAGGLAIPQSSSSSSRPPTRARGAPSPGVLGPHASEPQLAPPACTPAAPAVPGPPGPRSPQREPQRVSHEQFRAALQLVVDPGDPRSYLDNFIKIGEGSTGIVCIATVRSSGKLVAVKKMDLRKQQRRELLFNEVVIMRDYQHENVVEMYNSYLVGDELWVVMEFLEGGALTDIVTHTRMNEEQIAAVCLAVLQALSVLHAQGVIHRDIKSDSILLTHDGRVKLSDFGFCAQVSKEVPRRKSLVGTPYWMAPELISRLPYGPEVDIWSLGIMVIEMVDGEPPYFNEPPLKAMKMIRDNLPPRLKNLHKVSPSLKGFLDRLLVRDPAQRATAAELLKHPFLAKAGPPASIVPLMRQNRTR

Homo sapiens = species on record: Homo sapiens; test: Selectivity index ratio of IC50 for inhibition of human PAK4 to IC50 for human PAK1
Method in brief: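 Compound tested from 10 µM in 3-fold serial dilutions in the HotSpot radiometric assay, with 20 min preincubation, 10 µM ATP/33P-ATP and 120 min at 25 °C. Filter-binding gives IC50. Selectivity is expressed as the PAK4 IC50 divided by the PAK1 IC50.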

[4] = target: T1, Serine/threonine-protein kinase PAK 1; test: Inhibition of PAK1 (unknown origin)

| SMILES | pIC50 [1] | inhibition of growth at 1 µM (HCT-116) [%] | inhibition of growth at 1 µM (MDA-MB-231) [%] | pIC50 [2] | pIC50 [3] | Ratio IC50 (Homo sapiens) | pIC50 [4] |
| --- | --- | --- | --- | --- | --- | --- | --- |
| CNC(=O)c1n[nH]c2cc(-c3ccc(-n4ccccc4=O)cc3Cl)ccc12 | 6.48 |  |  |  |  |  |  |
| COCCNC(=O)c1n[nH]c2cc(-c3ccc(-n4cccc(C)c4=O)cc3Cl)ccc12 | 7.15 | 10.3 | 3.07 |  |  |  |  |
| CCNC(=O)c1n[nH]c2cc(-c3ccc(-n4cccc(C)c4=O)cc3Cl)ccc12 | 7.35 | 9.37 | 10.2 | 4.04 | < 5.00 | > 200 |  |
| O=C(NCC1CC1)c1n[nH]c2cc(-c3ccc(-n4ccccc4=O)cc3Cl)ccc12 | 6.23 |  |  |  |  |  |  |
| CNC(=O)c1n[nH]c2cc(-c3ccc(-n4cccc(C)c4=O)cc3Cl)ccc12 | 7.80 | 17.2 | 13.2 |  | < 5.00 |  |  |
| Cc1nc(Nc2n[nH]c3c2CN(C(=O)N[C@H](CN(C)C)c2ccccc2)C3(C)C)c2sccc2n1 [PF-03758309] |  | 83.2 | 62.6 | 4.39 |  |  |  |
| Cc1cccn(-c2ccc(-c3ccc4c(C(=O)NCCO)n[nH]c4c3)c(Cl)c2)c1=O | 7.18 | 19.2 | 17.4 |  |  |  |  |
| Cc1cccn(-c2ccc(-c3ccc4c(C(=O)NCCc5ccncc5)n[nH]c4c3)c(Cl)c2)c1=O | 7.68 | 15.3 | 8.42 |  |  |  |  |
| Cc1cncc(-c2ccc(-c3ccc4c(C(=O)NCC5CC5)n[nH]c4c3)c(Cl)c2)n1 | 6.11 |  |  |  |  |  |  |
| Cc1cccn(-c2ccc(-c3ccc4c(C(=O)NC5CCN(C)CC5)n[nH]c4c3)c(Cl)c2)c1=O | 6.84 |  |  |  |  |  |  |
| CNC(=O)c1n[nH]c2cc(-c3ccc(-c4cccc(C)n4)cc3Cl)ccc12 | 7.28 | 7.16 | 8.12 |  |  |  |  |
| Cc1cccn(-c2ccc(-c3ccc4c(C(=O)NCC5CC5)n[nH]c4c3)c(Cl)c2)c1=O | 7.47 | 10.8 | 6.87 |  | < 5.00 |  |  |
| CN[C@@H]1C[C@H]2O[C@@](C)([C@@H]1OC)n1c3ccccc3c3c4c(c5c6ccccc6n2c5c31)C(=O)NC4 |  |  |  | 4.04 |  |  |  |
| Cc1cccn(-c2ccc(-c3ccc4c(C(=O)NC5CCOCC5)n[nH]c4c3)c(Cl)c2)c1=O | 6.13 | 7.91 | 19.2 |  |  |  |  |
| CNC(=O)c1n[nH]c2cc(-c3ccccc3Cl)ccc12 | 5.30 |  |  |  |  |  | 5.30 |
| Cc1cccc(-c2ccc(-c3ccc4c(C(=O)NCC5CC5)n[nH]c4c3)c(Cl)c2)n1 | 6.64 |  |  |  |  |  |  |
| Cc1cccn(-c2ccc(-c3ccc4c(C(=O)N5CCCC5)n[nH]c4c3)c(Cl)c2)c1=O | < 5.00 |  |  |  |  |  |  |
| Cc1cccn(-c2ccc(-c3ccc4c(C(=O)NCC5CCN(C)CC5)n[nH]c4c3)c(Cl)c2)c1=O | 7.66 | 20.1 | 18.4 |  |  |  |  |
| CNC(=O)c1n[nH]c2cc(-c3ccc(-c4cncc(C)n4)cc3Cl)ccc12 | 6.80 | 11.5 | 15.3 |  |  |  |  |
| Cc1cccn(-c2ccc(-c3ccc4c(C(=O)NCc5ccccc5)n[nH]c4c3)c(Cl)c2)c1=O | 7.04 | 13.2 | 9.66 |  |  |  |  |
| Cc1cccn(-c2ccc(-c3ccc4c(C(=O)N5CCOCC5)n[nH]c4c3)c(Cl)c2)c1=O | < 5.00 |  |  |  |  |  |  |
| Cc1cccn(-c2ccc(-c3ccc4c(C(=O)NCC5CCOCC5)n[nH]c4c3)c(Cl)c2)c1=O | 7.38 | 16.2 | 9.45 |  |  |  |  |
| Cc1cccn(-c2ccc(-c3ccc4c(C(=O)Nc5ccncc5)n[nH]c4c3)c(Cl)c2)c1=O | 7.80 | 4.41 | 6.59 |  |  |  |  |
